Test results as given in ChEMBL document CHEMBL5058577, “EUbOPEN Chemogenomics Library 2 (Multiplex)” (2022).

Test system: HEK-293T
Assay: Multiplex assay against HEK293T
Assay type: toxicity, cell-based
Conditions: human
In short: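 With compound added, live cells were imaged on a CQ1 microscope at 37°C and 5% CO2; staining with Hoechst33342, BioTracker Green Microtubule Cytoskeleton Dye, MitoTracker Red and Annexin V Alexa Fluor 680 had been done at seeding. The CellPathfinder machine-learning gating scheme split cells into Hoechst high-intensity objects or normal cells, normal cells into healthy, pyknosed or fragmented nuclei, and pyknosed cells into mitotic or apoptotic. The tubulin, mitochondrial-mass and membrane-permeability phenotypes are per cents of healthy-nucleus cells.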

[1] = 12 h, 1 µM, compound concentration 1 uM, replicate 1
[2] = 12 h, 1 µM, compound concentration 1 uM, replicate 2
[3] = 12 h, 10 µM, compound concentration 10 uM, replicate 1
[4] = 12 h, 10 µM, compound concentration 10 uM, replicate 2
[5] = 24 h, 1 µM, compound concentration 1 uM, replicate 1
[6] = 24 h, 1 µM, compound concentration 1 uM, replicate 2
[7] = 24 h, 10 µM, compound concentration 10 uM, replicate 1
[8] = 24 h, 10 µM, compound concentration 10 uM, replicate 2
[9] = 48 h, 1 µM, compound concentration 1 uM, replicate 1
[10] = 48 h, 1 µM, compound concentration 1 uM, replicate 2
[11] = 48 h, 10 µM, compound concentration 10 uM, replicate 1
[12] = 48 h, 10 µM, compound concentration 10 uM, replicate 2

SMILES: CC(C)(C)c1ccc(CSc2cnn(C(C)(C)C)c(=O)c2Cl)cc1 [PYRIDABEN]
- Population Apoptotic (%) [1]: 51%
- Population Fragmented Nuclei (%) [1]: 7%
- Population Healthy Nuclei (%) [1]: 78%
- Population Hoechst High Intensity Objects (%) [1]: 12%
- Population Membrane Permeable-Phenotype (%) [1]: 0%
- Population Mitochondria Different-Phenotype (%) [1]: 51%
- Population Mitotic Cells (%) [1]: 48%
- Population Normal (%) [1]: 87%
- Population Pyknosed Nuclei (%) [1]: 14%
- Population Tubulin-Different-Phenotype (%) [1]: 34%
- Total Cell Count [1]: 299
- Population Apoptotic (%) [2]: 28%
- Population Fragmented Nuclei (%) [2]: 6%
- Population Healthy Nuclei (%) [2]: 83%
- Population Hoechst High Intensity Objects (%) [2]: 8%
- Population Mitochondria Different-Phenotype (%) [2]: 63%
- Population Mitotic Cells (%) [2]: 71%
- Population Normal (%) [2]: 91%
- Population Pyknosed Nuclei (%) [2]: 10%
- Population Tubulin-Different-Phenotype (%) [2]: 30%
- Total Cell Count [2]: 306
- Population Apoptotic (%) [3]: 56%
- Population Fragmented Nuclei (%) [3]: 6%
- Population Healthy Nuclei (%) [3]: 77%
- Population Hoechst High Intensity Objects (%) [3]: 11%
- Population Membrane Permeable-Phenotype (%) [3]: 0%
- Population Mitochondria Different-Phenotype (%) [3]: 75%
- Population Mitotic Cells (%) [3]: 44%
- Population Normal (%) [3]: 88%
- Population Pyknosed Nuclei (%) [3]: 15%
- Population Tubulin-Different-Phenotype (%) [3]: 55%
- Total Cell Count [3]: 359
- Population Apoptotic (%) [4]: 62%
- Population Fragmented Nuclei (%) [4]: 8%
- Population Healthy Nuclei (%) [4]: 74%
- Population Hoechst High Intensity Objects (%) [4]: 17%
- Population Mitochondria Different-Phenotype (%) [4]: 81%
- Population Mitotic Cells (%) [4]: 37%
- Population Normal (%) [4]: 82%
- Population Pyknosed Nuclei (%) [4]: 16%
- Population Tubulin-Different-Phenotype (%) [4]: 38%
- Total Cell Count [4]: 236
- Population Apoptotic (%) [5]: 33%
- Population Fragmented Nuclei (%) [5]: 7%
- Population Healthy Nuclei (%) [5]: 80%
- Population Hoechst High Intensity Objects (%) [5]: 9%
- Population Membrane Permeable-Phenotype (%) [5]: 0%
- Population Mitochondria Different-Phenotype (%) [5]: 37%
- Population Mitotic Cells (%) [5]: 66%
- Population Normal (%) [5]: 90%
- Population Pyknosed Nuclei (%) [5]: 11%
- Population Tubulin-Different-Phenotype (%) [5]: 27%
- Total Cell Count [5]: 373
- Population Apoptotic (%) [6]: 35%
- Population Healthy Nuclei (%) [6]: 83%
- Population Hoechst High Intensity Objects (%) [6]: 8%
- Population Mitochondria Different-Phenotype (%) [6]: 43%
- Population Mitotic Cells (%) [6]: 64%
- Population Normal (%) [6]: 91%
- Population Pyknosed Nuclei (%) [6]: 8%
- Population Tubulin-Different-Phenotype (%) [6]: 22%
- Total Cell Count [6]: 370
- Population Apoptotic (%) [7]: 44%
- Population Fragmented Nuclei (%) [7]: 7%
- Population Healthy Nuclei (%) [7]: 79%
- Population Hoechst High Intensity Objects (%) [7]: 10%
- Population Membrane Permeable-Phenotype (%) [7]: 0%
- Population Mitochondria Different-Phenotype (%) [7]: 68%
- Population Mitotic Cells (%) [7]: 55%
- Population Normal (%) [7]: 89%
- Population Pyknosed Nuclei (%) [7]: 12%
- Population Tubulin-Different-Phenotype (%) [7]: 52%
- Total Cell Count [7]: 386
- Population Apoptotic (%) [8]: 46%
- Population Fragmented Nuclei (%) [8]: 8%
- Population Healthy Nuclei (%) [8]: 70%
- Population Hoechst High Intensity Objects (%) [8]: 23%
- Population Mitochondria Different-Phenotype (%) [8]: 65%
- Population Mitotic Cells (%) [8]: 53%
- Population Normal (%) [8]: 76%
- Population Pyknosed Nuclei (%) [8]: 21%
- Population Tubulin-Different-Phenotype (%) [8]: 25%
- Total Cell Count [8]: 252
- Population Apoptotic (%) [9]: 19%
- Population Fragmented Nuclei (%) [9]: 11%
- Population Healthy Nuclei (%) [9]: 80%
- Population Hoechst High Intensity Objects (%) [9]: 5%
- Population Membrane Permeable-Phenotype (%) [9]: 0%
- Population Mitochondria Different-Phenotype (%) [9]: 25%
- Population Mitotic Cells (%) [9]: 80%
- Population Normal (%) [9]: 94%
- Population Pyknosed Nuclei (%) [9]: 7%
- Population Tubulin-Different-Phenotype (%) [9]: 14%
- Total Cell Count [9]: 585
- Population Apoptotic (%) [10]: 30%
- Population Fragmented Nuclei (%) [10]: 9%
- Population Healthy Nuclei (%) [10]: 84%
- Population Hoechst High Intensity Objects (%) [10]: 4%
- Population Mitochondria Different-Phenotype (%) [10]: 21%
- Population Mitotic Cells (%) [10]: 69%
- Population Normal (%) [10]: 95%
- Population Pyknosed Nuclei (%) [10]: 6%
- Population Tubulin-Different-Phenotype (%) [10]: 13%
- Total Cell Count [10]: 522
- Population Apoptotic (%) [11]: 48%
- Population Fragmented Nuclei (%) [11]: 8%
- Population Healthy Nuclei (%) [11]: 79%
- Population Hoechst High Intensity Objects (%) [11]: 11%
- Population Membrane Permeable-Phenotype (%) [11]: 0%
- Population Mitochondria Different-Phenotype (%) [11]: 59%
- Population Mitotic Cells (%) [11]: 51%
- Population Normal (%) [11]: 88%
- Population Pyknosed Nuclei (%) [11]: 12%
- Population Tubulin-Different-Phenotype (%) [11]: 43%
- Total Cell Count [11]: 424
- Population Apoptotic (%) [12]: 64%
- Population Fragmented Nuclei (%) [12]: 13%
- Population Healthy Nuclei (%) [12]: 71%
- Population Hoechst High Intensity Objects (%) [12]: 14%
- Population Mitochondria Different-Phenotype (%) [12]: 48%
- Population Mitotic Cells (%) [12]: 35%
- Population Normal (%) [12]: 85%
- Population Pyknosed Nuclei (%) [12]: 14%
- Population Tubulin-Different-Phenotype (%) [12]: 28%
- Total Cell Count [12]: 290
